In brackets after ≈: the same amount, converted by molar mass. Activity calls are given as the source filed them. No cut-off for these calls is given here.
Legend:
[1] = target: T1, Topoisomerase IV (Staphylococcus aureus) (UniProt P0C1U9+P0C1S7); assay: Inhibition of decatenation activity of DNA topoisomerase 4 in Staphylococcus aureus ATCC 25923 using kDNA as substrate at 1 to 4 ug/ml after 1 hr using ethidium bromide staining by agarose gel electrophoresis; assay type: protein-complex assay
How it was run: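 Kit-supplied S. aureus topoisomerase IV, 1 U, with 200 ng kDNA in the supplied assay buffer. Reactions ran 30 min at 37 °C with compound at 1, 4 or 32 µg/ml. They were stopped with STEB and extracted with chloroform/isoamyl alcohol (24:1). Products were run on 1% agarose in TAE for 1 h at 120 V and visualised with ethidium bromide under UV. Controls were no-enzyme, no-compound and ±DMSO.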

[2] = target: T1, Topoisomerase IV (Staphylococcus aureus); assay: Inhibition of decatenation activity of DNA topoisomerase 4 in Staphylococcus aureus ATCC 29213 using kDNA as substrate at 1 to 4 ug/ml […] using ethidium bromide staining by agarose gel electrophoresis; assay type: protein-complex assay
[3] = target: T2, DNA topoisomerase 4 (Staphylococcus epidermidis) (UniProt Q5HPI6+Q5HPI5); assay: Inhibition of decatenation activity of DNA topoisomerase 4 in Staphylococcus epidermidis ATCC 12228 using kDNA as substrate at 1 to 4 ug/ml after 1 hr using ethidium bromide staining by agarose gel electrophoresis; assay type: protein assay
T2 sequence (Q5HPI5 whole entry, looked up): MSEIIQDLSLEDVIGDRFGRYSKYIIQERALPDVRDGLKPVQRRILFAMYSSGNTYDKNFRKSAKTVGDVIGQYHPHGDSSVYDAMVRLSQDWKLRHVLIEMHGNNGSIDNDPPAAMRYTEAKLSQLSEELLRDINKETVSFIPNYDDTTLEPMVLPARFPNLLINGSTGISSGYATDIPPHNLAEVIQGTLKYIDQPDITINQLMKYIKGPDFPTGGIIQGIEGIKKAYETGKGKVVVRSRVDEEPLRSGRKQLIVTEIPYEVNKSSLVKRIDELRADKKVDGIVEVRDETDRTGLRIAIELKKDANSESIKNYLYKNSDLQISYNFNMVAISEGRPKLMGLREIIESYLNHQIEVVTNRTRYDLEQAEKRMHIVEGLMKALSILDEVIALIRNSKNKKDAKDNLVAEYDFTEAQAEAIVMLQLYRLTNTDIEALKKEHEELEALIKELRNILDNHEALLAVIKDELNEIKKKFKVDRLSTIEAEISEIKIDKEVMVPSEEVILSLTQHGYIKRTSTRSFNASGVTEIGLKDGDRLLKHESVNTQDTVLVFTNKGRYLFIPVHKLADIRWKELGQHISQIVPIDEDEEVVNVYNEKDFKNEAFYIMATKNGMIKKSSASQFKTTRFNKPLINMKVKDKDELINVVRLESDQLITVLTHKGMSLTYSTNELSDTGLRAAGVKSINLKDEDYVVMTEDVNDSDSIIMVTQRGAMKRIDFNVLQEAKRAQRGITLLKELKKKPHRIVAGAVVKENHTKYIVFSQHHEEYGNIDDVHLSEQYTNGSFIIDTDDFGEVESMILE
T2 sequence (Q5HPI6 whole entry, looked up): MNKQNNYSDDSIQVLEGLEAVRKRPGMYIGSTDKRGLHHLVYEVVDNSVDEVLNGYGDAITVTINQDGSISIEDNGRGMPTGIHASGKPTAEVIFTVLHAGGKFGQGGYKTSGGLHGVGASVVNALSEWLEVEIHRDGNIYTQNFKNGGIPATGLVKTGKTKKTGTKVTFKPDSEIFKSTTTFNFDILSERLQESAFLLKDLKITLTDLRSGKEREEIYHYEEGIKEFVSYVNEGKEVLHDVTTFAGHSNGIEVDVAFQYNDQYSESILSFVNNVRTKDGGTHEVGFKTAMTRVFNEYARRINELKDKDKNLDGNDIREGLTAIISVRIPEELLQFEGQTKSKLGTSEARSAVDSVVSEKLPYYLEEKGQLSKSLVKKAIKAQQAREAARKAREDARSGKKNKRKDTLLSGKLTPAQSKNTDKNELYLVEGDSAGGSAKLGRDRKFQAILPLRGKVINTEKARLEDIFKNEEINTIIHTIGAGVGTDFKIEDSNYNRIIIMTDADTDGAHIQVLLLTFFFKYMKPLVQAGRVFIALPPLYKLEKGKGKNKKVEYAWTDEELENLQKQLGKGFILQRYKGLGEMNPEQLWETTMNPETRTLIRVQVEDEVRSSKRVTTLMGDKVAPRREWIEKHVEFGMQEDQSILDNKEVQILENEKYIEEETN

[4] = target: T1, Topoisomerase IV (Staphylococcus aureus); assay: Inhibition of decatenation activity of DNA topoisomerase 4 in hospital methicillin-resistant Staphylococcus aureus 53/05 using kDNA as substrate at 1 to 4 ug/ml after 1 hr using ethidium bromide staining by agarose gel electrophoresis; assay type: protein-complex assay
[5] = target: T1, Topoisomerase IV (Staphylococcus aureus); assay: Inhibition of decatenation activity of DNA topoisomerase 4 in hospital methicillin-resistant Staphylococcus aureus 81/05 using kDNA as substrate at 1 to 4 ug/ml after 1 hr using ethidium bromide staining by agarose gel electrophoresis; assay type: protein-complex assay
[6] = target: T1, Topoisomerase IV (Staphylococcus aureus); assay: Inhibition of decatenation activity of DNA topoisomerase 4 in hospital methicillin-resistant Staphylococcus aureus 522/11 using kDNA as substrate at 1 to 4 ug/ml after 1 hr using ethidium bromide staining by agarose gel electrophoresis; assay type: protein-complex assay
[7] = target: T1, Topoisomerase IV (Staphylococcus aureus); assay: Inhibition of decatenation activity of DNA topoisomerase 4 in hospital methicillin-resistant Staphylococcus aureus 573/11 using kDNA as substrate at 1 to 4 ug/ml after 1 hr using ethidium bromide staining by agarose gel electrophoresis; assay type: protein-complex assay
[8] = target: T2, DNA topoisomerase 4 (Staphylococcus epidermidis); assay: Inhibition of decatenation activity of DNA topoisomerase 4 in hospital methicillin-resistant Staphylococcus epidermidis 23/04 using kDNA as substrate at 1 to 4 ug/ml after 1 hr using ethidium bromide staining by agarose gel electrophoresis; assay type: protein assay
[9] = target: T2, DNA topoisomerase 4 (Staphylococcus epidermidis); assay: Inhibition of decatenation activity of DNA topoisomerase 4 in hospital methicillin-resistant Staphylococcus epidermidis 63/04 using kDNA as substrate at 1 to 4 ug/ml after 1 hr using ethidium bromide staining by agarose gel electrophoresis; assay type: protein assay
[10] = tested on: Staphylococcus epidermidis; assay: Inhibition of biofilm formation in Staphylococcus epidermidis ATCC 12228 after 24 hrs using MTT staining by spectrophotometer analysis; assay type: functional, organism-based; details: ATCC 12228, 24 h
How it was run: (§1)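 Biofilm was grown for 24 h at 37 °C in TSB with 0.5% glucose from 10^7 CFU/mL inoculum, mixed 1:1 with compound. Final concentrations were 0.125–4 or 0.25–8 µg/ml. Wells were PBS-washed and MTT-stained for 2 h at 37 °C, solubilized in DMSO/glycine buffer and read at 554 nm. IC50 (50% inhibition of biofilm formation) was taken from the dose-response curve; quadruplicates.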

[11] = tested on: Staphylococcus epidermidis; assay: Inhibition of biofilm formation in Staphylococcus epidermidis […]/[…] after 24 hrs using MTT staining by spectrophotometer analysis; assay type: functional, organism-based; details: 16/04, 24 h
[12] = tested on: Staphylococcus epidermidis; assay: Inhibition of biofilm formation in Staphylococcus epidermidis 31/04 after 24 hrs using MTT staining by spectrophotometer analysis; assay type: functional, organism-based; details: 31/04, 24 h
[13] = tested on: Staphylococcus epidermidis; assay: Inhibition of biofilm formation in Staphylococcus epidermidis 62/04 after 24 hrs using MTT staining by spectrophotometer analysis; assay type: functional, organism-based; details: 62/04, 24 h; how it was run: as §1
[14] = tested on: Staphylococcus epidermidis; assay: Inhibition of biofilm formation in Staphylococcus epidermidis 63/04 after 24 hrs using MTT staining by spectrophotometer analysis; assay type: functional, organism-based; details: 63/04, 24 h; how it was run: as §1
[15] = tested on: Staphylococcus epidermidis; assay: Inhibition of biofilm formation in Staphylococcus epidermidis 76/04 after 24 hrs using MTT staining by spectrophotometer analysis; assay type: functional, organism-based; details: 76/04, 24 h; how it was run: as §1
[16] = tested on: Staphylococcus epidermidis; assay: Inhibition of biofilm formation in Staphylococcus epidermidis […]/[…] at 4 ug/ml after 24 hrs using MTT staining by spectrophotometer analysis; assay type: functional; details: 16/04, 24 h
[17] = target: T2, DNA topoisomerase 4 (Staphylococcus epidermidis); assay: Inhibition of decatenation activity of DNA topoisomerase 4 in Staphylococcus epidermidis ATCC 35984 using kDNA as substrate at 32 ug/ml after 1 hr using ethidium bromide staining by agarose gel electrophoresis; assay type: protein assay
[18] = target: T1, Topoisomerase IV (Staphylococcus aureus); assay: Inhibition of decatenation activity of DNA topoisomerase 4 in hospital methicillin-resistant Staphylococcus aureus 57/05 using kDNA as substrate at 32 ug/ml after 1 hr using ethidium bromide staining by agarose gel electrophoresis; assay type: protein-complex assay
[19] = target: T1, Topoisomerase IV (Staphylococcus aureus); assay: Inhibition of decatenation activity of DNA topoisomerase 4 in hospital methicillin-resistant Staphylococcus aureus 79/05 using kDNA as substrate at 32 ug/ml after 1 hr using ethidium bromide staining by agarose gel electrophoresis; assay type: protein-complex assay
[20] = target: T1, Topoisomerase IV (Staphylococcus aureus); assay: Inhibition of decatenation activity of DNA topoisomerase 4 in hospital methicillin-resistant Staphylococcus aureus 81/05 using kDNA as substrate at 32 ug/ml after 1 hr using ethidium bromide staining by agarose gel electrophoresis; assay type: protein-complex assay
How it was run: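 Enzyme was S. aureus topoisomerase IV from a commercial decatenation kit, with kinetoplast DNA as substrate (1 U per 200 ng kDNA) in the supplied buffer. Compound was present at 1, 4 or 32 µg/ml, 30 min at 37 °C. Reactions were stopped with STEB and extracted with chloroform/isoamyl alcohol, then run on 1% agarose in TAE for 1 h at 120 V and stained with ethidium bromide. No-enzyme and DMSO controls were included.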

[21] = target: T1, Topoisomerase IV (Staphylococcus aureus); assay: Inhibition of decatenation activity of DNA topoisomerase 4 in hospital methicillin-resistant Staphylococcus aureus 573/11 using kDNA as substrate at 32 ug/ml after 1 hr using ethidium bromide staining by agarose gel electrophoresis; assay type: protein-complex assay
[22] = target: T2, DNA topoisomerase 4 (Staphylococcus epidermidis); assay: Inhibition of decatenation activity of DNA topoisomerase 4 in hospital methicillin-resistant Staphylococcus epidermidis 76/04 using kDNA as substrate at 32 ug/ml after 1 hr using ethidium bromide staining by agarose gel electrophoresis; assay type: protein assay
[23] = target: T2, DNA topoisomerase 4 (Staphylococcus epidermidis); details: 24/04, at 1 to 4 µg/mL
[24] = target: T2, DNA topoisomerase 4 (Staphylococcus epidermidis); details: 16/04, at 32 µg/mL
CCRF-SB = assay: Cytotoxicity against human CCRF-SB cells after 96 hrs by MTT assay; assay type: functional
How it was run: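 Leukaemia/lymphoma lines seeded at 1×10^5 cells/ml in RPMI-1640 with 10% FCS and penicillin/streptomycin; incubated with serial dilutions at 37°C, 5% CO2; viability by MTT after 96 h; value is concentration reducing proliferation by 50%, with untreated controls undergoing at least three rounds of multiplication.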

SMILES | inhibition [1] | inhibition [2] | inhibition [3] | inhibition [4] | inhibition [5] | inhibition [6] | inhibition [7] | inhibition [8] | inhibition [9] | IC50 [10] | IC50 [11] | IC50 [12] | IC50 [13] | IC50 [14] | IC50 [15] | inhibition at 4 µg/mL [16] | inhibition [17] | inhibition [18] | inhibition [19] | CC50 (CCRF-SB) | also measured
O=C(O)c1cn(C2CC2)c2cc(N3CCNCC3)c(F)cc2c1=O [CIPROFLOXACIN] | Active | Active | Active | Active | Active | Active | Active | Active | Active | 7 µg/mL (≈ 21.1 µM) | 6.81 µg/mL (≈ 20.6 µM) | 22.1 µg/mL (≈ 66.8 µM) | 4.81 µg/mL (≈ 14.5 µM) | 7.14 µg/mL (≈ 21.5 µM) | 7.93 µg/mL (≈ 23.9 µM) | 42% | Active | Active | Active | – | inhibition [20]: Active; inhibition [21]: Active; inhibition [22]: Active; inhibition [23]: Active; inhibition [24]: Active
FC(F)(F)c1cccc(NC(S)=Nc2ccc(Cl)c(Cl)c2)c1 | – | – | – | – | – | – | – | – | – | – | – | – | – | – | – | – | – | – | – | 8.8 µM | –
FC(F)(F)c1cccc(NC(=S)Nc2ccc(Cl)cc2)c1 | – | – | – | – | – | – | – | – | – | – | – | – | – | – | – | – | – | – | – | 11 µM | –
FC(F)(F)c1cccc(NC(=S)Nc2cccc(Br)c2)c1 | Active | Active | Active | Active | Active | Active | Active | Active | Active | 2.8 µg/mL (≈ 7.46 µM) | 3.91 µg/mL (≈ 10.4 µM) | 3.76 µg/mL (≈ 10 µM) | 1.98 µg/mL (≈ 5.28 µM) | 5 µg/mL (≈ 13.3 µM) | 2.98 µg/mL (≈ 7.94 µM) | 61.7% | Active | Active | Active | 9 µM | inhibition [20]: Active; inhibition [21]: Active; inhibition [22]: Active; inhibition [23]: Active; inhibition [24]: Active
Fc1ccc(NC(=S)Nc2cccc(C(F)(F)F)c2)cc1Cl | Active | Active | Active | Active | Active | Active | Active | Active | Active | 1.62 µg/mL (≈ 4.65 µM) | 1.35 µg/mL (≈ 3.87 µM) | 1.18 µg/mL (≈ 3.38 µM) | 0.97 µg/mL (≈ 2.78 µM) | 2.39 µg/mL (≈ 6.85 µM) | 2.85 µg/mL (≈ 8.17 µM) | 72% | Active | Active | Active | 9.5 µM | inhibition [20]: Active; inhibition [21]: Active; inhibition [22]: Active; inhibition [23]: Active; inhibition [24]: Active

Source: ChEMBL document CHEMBL3616436, “Synthesis, cytotoxicity and antimicrobial activity of thiourea derivatives incorporating 3-(trifluoromethyl)phenyl moiety” (Eur J Med Chem, 2015)
